The target in one data set is Histone deacetylase 1 (Homo sapiens, UniProt Q13547). The data set can be described thus: Inhibition of human recombinant HDAC1 using ZMAL (Z-(Ac)Lys-AMC) as fluorogenic substrate incubated for 120 mins by microplate reader assay.
Data set [1] is described as follows: Solubility of the compound at pH 3 PBS buffer incubated for 24 hrs by HPLC-UV analysis. Format: physicochemical. The note with it: pH 3, 24 h. In short, it runs like this:
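Compound from 10 mM DMSO stock diluted to 250 μM (2.5% DMSO), either in 50 mM acetic acid (pH 3.0) or in 50 mM aqueous PBS (pH 7.4). Shaken 24 h at 25 °C, PTFE-filtered and diluted 1:2. Quantified by RP-18 HPLC-UV at 254 nm against a 250 μM standard in MeCN/water. Run in triplicate and averaged.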

Data set [2] can be described thus: Chemical stability of the compound at pH 3 incubated for 24 hrs by HPLC-UV analysis. It is filed as physicochemical. The following applies: buffer, read-out: Stability. In short, it runs like this:
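Compound from 10 mM DMSO stock diluted to 250 μM (2.5% DMSO) in 50 mM acetic acid, pH 3.0. Held 24 h at 25 °C with orbital shaking. Analysed by RP-18 HPLC with UV at 254 nm. Percent remaining = peak area at 24 h / peak area at T0 × 100. Run in triplicate and averaged.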

A short description of data set [3]: Metabolic stability in human liver microsome assessed as intrinsic clearance at 5 uM in presence of NADPH incubated up to 60 mins by HPLC analysis. It is filed as ADME. The following applies: microsomes, 1 h. In outline: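 Compound at 5 μM, added in MeCN, incubated at 37 °C in 100 mM phosphate buffer pH 7.4 with 0.5 mg/mL human liver microsomal protein. Reaction started with an NADPH-generating system (2 mM NADPH, glucose-6-phosphate, G6P dehydrogenase, MgCl2). Stopped with MeCN at time points over 0–60 min. Remaining compound measured by RP-18 HPLC-UV at 254 nm, in triplicate. First-order depletion constant k; CLint = k × incubation volume / microsomal protein.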

In data set [4] the target is T1, Protein deacetylase HDAC6 (Homo sapiens) (UniProt Q9UBN7).
T1 sequence (whole entry): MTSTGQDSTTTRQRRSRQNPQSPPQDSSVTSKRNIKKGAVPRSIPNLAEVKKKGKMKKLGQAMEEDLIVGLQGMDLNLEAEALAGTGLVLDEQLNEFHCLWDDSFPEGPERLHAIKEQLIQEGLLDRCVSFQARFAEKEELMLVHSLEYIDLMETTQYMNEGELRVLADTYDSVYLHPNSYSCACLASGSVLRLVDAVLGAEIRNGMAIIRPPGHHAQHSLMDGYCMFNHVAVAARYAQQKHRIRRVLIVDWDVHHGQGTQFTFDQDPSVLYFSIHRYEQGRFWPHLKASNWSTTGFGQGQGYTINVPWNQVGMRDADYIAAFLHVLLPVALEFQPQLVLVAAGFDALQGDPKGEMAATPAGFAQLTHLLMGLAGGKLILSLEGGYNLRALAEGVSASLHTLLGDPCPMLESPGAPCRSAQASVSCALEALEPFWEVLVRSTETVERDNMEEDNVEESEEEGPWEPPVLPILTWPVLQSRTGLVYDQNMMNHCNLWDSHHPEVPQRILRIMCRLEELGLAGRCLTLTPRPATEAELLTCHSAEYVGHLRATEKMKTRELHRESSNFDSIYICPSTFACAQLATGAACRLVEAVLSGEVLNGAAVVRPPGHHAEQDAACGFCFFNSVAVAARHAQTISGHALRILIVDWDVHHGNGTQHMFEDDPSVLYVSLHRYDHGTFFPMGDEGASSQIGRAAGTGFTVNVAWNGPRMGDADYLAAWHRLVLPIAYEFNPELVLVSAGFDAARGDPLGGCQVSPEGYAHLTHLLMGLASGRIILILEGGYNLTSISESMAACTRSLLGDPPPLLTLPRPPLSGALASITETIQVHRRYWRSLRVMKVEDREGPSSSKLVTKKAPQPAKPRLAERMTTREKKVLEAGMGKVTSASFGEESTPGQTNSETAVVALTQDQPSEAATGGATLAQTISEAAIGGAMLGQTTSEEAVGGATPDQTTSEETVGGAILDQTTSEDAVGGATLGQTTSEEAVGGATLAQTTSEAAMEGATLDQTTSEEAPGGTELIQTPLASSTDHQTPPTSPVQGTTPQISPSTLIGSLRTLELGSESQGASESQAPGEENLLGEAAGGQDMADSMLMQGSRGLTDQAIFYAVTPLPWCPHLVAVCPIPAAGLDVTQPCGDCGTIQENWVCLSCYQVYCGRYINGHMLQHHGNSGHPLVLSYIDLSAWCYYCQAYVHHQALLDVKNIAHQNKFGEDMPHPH
The data set can be described thus: Inhibition of HDAC6 in human NB-4 cells assessed as increase in acetylation of alpha-tubulin at 5 uM incubated for 30 hrs by western blot analysis. Format: cell-based. In outline:
(§1)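 Whole lysates (35 μg) and acid-extracted histones (2 μg) run on SDS-PAGE and blotted for acetylated tubulin or acetyl-histone H3; GAPDH or H4 as loading controls.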

The target in data set [5] is T1, Protein deacetylase HDAC6 (Homo sapiens). The data set can be described thus: Inhibition of HDAC6 in human U87 cells assessed as increase in acetylation of alpha-tubulin at 5 uM incubated for 30 hrs by western blot analysis. Format: cell-based. In short, it runs like this: as §1
Another data set concerns Airway basal cell. The data set can be described thus: Inhibition of spheroid count in IPF patient derived human Airway basal cell assessed as reduction in sphere count at 20 to 50 nM incubated for 14 days by Bright-field microscopy analysis. It is filed as functional, cell-based. The note with it: dose 20-50 nM, time 14.0 day. In outline: (§2)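 Airway basal cells from bronchial brushings of IPF patients, 10⁴ cells in Matrigel on transwell inserts with 1:1 BEGM/DMEM. Treated 14 days (1–50 nM per methods; 0.1–50 nM per legend), medium changed every 7 days.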

A short description of data set [6]: Inhibition of spheroid count in IPF patient derived human Airway basal cell incubated for 14 days by Bright-field microscopy analysis. It is filed as functional, cell-based. In outline: as §2
The nature of data set [7]: Inhibition of cell proliferation in IPF patient derived human Airway basal cell incubated for 14 days by MTT assay. It is filed as functional, cell-based. The following applies: 336 h. In outline:
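IPF patient airway basal cell 3D organoid cultures (10⁴ cells in Matrigel, 1:1 BEGM/DMEM) treated 14 days at 1–50 nM, medium changed weekly. Proliferation read by colorimetric MTT on day 14. Mean ± SEM of triplicates, n=3; repeated-measures ANOVA/Friedman test. Reported IC50 is the mean of the count-based and MTT-based IC50s.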

Converted amounts (≈) assume the structure as drawn. The source made the active and inactive calls. The calls are words filed in the database; no cut-off is given here.

Histone deacetylase 1, sequence (Q13547 whole entry): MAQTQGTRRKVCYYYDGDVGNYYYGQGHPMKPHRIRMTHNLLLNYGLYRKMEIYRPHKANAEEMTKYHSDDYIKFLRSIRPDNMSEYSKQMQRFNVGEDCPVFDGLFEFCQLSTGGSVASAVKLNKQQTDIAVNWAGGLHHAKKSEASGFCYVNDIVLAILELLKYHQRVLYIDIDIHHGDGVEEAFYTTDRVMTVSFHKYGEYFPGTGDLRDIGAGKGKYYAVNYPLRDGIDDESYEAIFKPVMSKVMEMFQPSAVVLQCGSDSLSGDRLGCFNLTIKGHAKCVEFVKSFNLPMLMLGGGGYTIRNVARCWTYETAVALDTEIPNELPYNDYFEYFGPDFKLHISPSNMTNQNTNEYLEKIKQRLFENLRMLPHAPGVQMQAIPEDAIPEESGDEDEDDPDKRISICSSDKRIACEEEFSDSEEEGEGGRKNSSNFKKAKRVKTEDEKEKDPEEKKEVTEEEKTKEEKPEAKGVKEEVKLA

`CN1CCC2(CC1)c1ccccc1N(Cc1ccc(C(=O)NO)cc1)C2c1ccccc1F` (racemic): the IC50 was 4850 nM on Histone deacetylase 1, 6.38 nM in [6] and 0.16 nM in data set [7]. Besides, in [1], the solubility is 456 µM (≈ 203 µg/mL). Besides, the remaining at 24 h in data set [2] came to 98%. Also, in data set [3], the CLH was found to be 27.43 µL/min/mg. The inhibition result (in [4]; in data set [5]; in the data set with Airway basal cell) was “Active” in each case.

As for `CC1(C)c2ccccc2N(Cc2ccc(C(=O)NO)cc2)C1c1cccnc1` (racemic), the results for the IC50 (on Histone deacetylase 1; in [6]; in data set [7]) were 5330 nM, 7.31 nM and 7.31 nM, respectively. For the same compound, the solubility in [1] amounted to 459 µM (≈ 171 µg/mL). Further, the remaining at 24 h in data set [2] came to 89%. Moreover, the CLH in data set [3] stood at 25.46 µL/min/mg. Also, the inhibition result (in data set [4]; in data set [5]; in the data set on Airway basal cell) was “Active” in each case.

The values above are taken from ChEMBL document CHEMBL5226322, “Harnessing the Role of HDAC6 in Idiopathic Pulmonary Fibrosis: Design, Synthesis, Structural Analysis, and Biological Evaluation of Potent Inhibitors” (J Med Chem, 2021).
